# Source: PubChem
# This is a sample that favours compounds with a hit; in the whole collection about 2.2% have one here.
# ASAP1 inh = inhibitors of human ASAP1 ArfGAP activity, primary screen, biochemical, fluorescence polarization | Arf-GAP with SH3 domain, ANK repeat and PH domain-containing protein 1 (Homo sapiens), … | ASAP1-stimulated ARF1 GTP hydrolysis, GDP FP detection | inhibition, % at 16.5 µM | 360,000 tested, 0.19% active | AID 624377, 2012; in the data active = inhibition above about 25%;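 also: 0% = vehicle with enzyme and substrate and 100% = no enzyme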
# Target sequence (Q9ULH1 325-724 limits assumed): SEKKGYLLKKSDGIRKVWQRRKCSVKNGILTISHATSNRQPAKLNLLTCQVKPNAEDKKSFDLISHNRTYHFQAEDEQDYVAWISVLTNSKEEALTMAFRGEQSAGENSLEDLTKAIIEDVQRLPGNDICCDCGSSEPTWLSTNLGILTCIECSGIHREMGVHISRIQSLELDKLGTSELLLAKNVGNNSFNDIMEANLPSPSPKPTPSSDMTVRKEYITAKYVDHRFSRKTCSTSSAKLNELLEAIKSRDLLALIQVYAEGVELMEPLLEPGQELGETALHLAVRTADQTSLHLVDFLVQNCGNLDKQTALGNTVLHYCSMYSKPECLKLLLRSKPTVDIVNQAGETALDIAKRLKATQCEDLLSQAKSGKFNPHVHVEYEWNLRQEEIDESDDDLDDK
# Granule exo inh = LAMP-1 surface exposure blockers, TALL-104 cells – cell-based, flow cytometry, MLPCN library, primary screen; inhibition, % at 10 µM; TALL-104 LAMP-1 surface exposure; cells stimulated with thapsigargin and PMA; 360,000 tested, 0.66% active; AID 651702, 2012;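 active = inhibition above about 55%, limit read from the data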
# NRP1-CendR mod = modulators of CendR peptide binding to NRP-1, primary screen, biochemical, fluorescence polarization, uHTS | Neuropilin-1 (Homo sapiens), O14786 | FAM-RPARPAR peptide binding to NRP-1 | inhibition, % at 25 µM | 360,000 tested, 0.85% active | AID 602438, 2012;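 active = inhibition or corrected inhibition above about 18%, plus a signal ratio from 0.5 to 1.5, limit read from the data, passing the limit was not always enough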
# V-ATPase pHluor = regulators of yeast V-ATPase proton pumping, primary screen, pHLuorin cytosolic pH fluorescence | AID 504577, 2011 | response, % at 10 µM | 350,000 tested, 0.37% active | S. cerevisiae; in the data active = response mostly above about 7.3%, no sharp cut-off; inactive = mostly below about 5.4%; also: actives read high
# ARFGAP1 inhibitor = inhibitors of rat ARFGAP1 GAP activity, primary screen, biochemical, fluorescence polarization, GDP tracer | ADP-ribosylation factor GTPase-activating protein 1 (Rattus norvegicus), Q62848 | Arfgap1-stimulated ARF1 GTP hydrolysis, GDP FP detection | inhibition, % at 16.5 µM | 360,000 tested, 0.26% active;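 active = inhibition above a per-plate limit, mean inhibition of low control wells plus 3 SD, cut at about 25% in these data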;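 also: 0% = DMSO wells with enzyme and 100% = wells lacking Arfgap1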
# Target sequence (Q62848 1-136 limits assumed): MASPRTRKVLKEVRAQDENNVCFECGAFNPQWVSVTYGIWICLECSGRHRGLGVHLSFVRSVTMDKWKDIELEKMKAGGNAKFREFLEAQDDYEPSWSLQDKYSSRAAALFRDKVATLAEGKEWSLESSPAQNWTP
#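 Material – truncated rat Arfgap1 GAP domain · Buffer or medium – HEPES-based buffer, pH 7.5 · Reagent – human ARF1(Δ1-17)-GTP substrate · Dosing – 16.5 µM single point, 1.26% DMSO · Schedule – GTP hydrolysis reaction 2 h at 25 °C · Technique – GDP detection by fluorescence polarization · Benchmarks – No-Arfgap1 wells (100%) versus DMSO full-reaction wells (0%) · Repeats – single replicate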
# * marks the source's active call; other numbers are inactive results; x = no result given.
SMILES,ASAP1 inh,Granule exo inh,NRP1-CendR mod,V-ATPase pHluor,ARFGAP1 inhibitor
COc1ccc(N/C=C/C(=O)C(C)(C)C)cc1,17,-5,31*,-2,-3
Cc1ccsc1C(=O)N(C)CC(=O)N(CC(C)C)c1c(N)n(CC(C)C)c(=O)[nH]c1=O,19,-11,8,-7,-13
Cc1ccccc1NC(=S)N1CCCC(c2nc3ccccc3[nH]2)C1 (configuration not stated),2,-4,23*,-2,3
O=C1NC[C@H](CC2CCCCC2)N(CCc2cc(C(F)(F)F)cc(C(F)(F)F)c2)C1=O,-8,16,-10,x,-6
CCOc1ccc(NC(=O)CN(C)C(=O)C(C)N2C(=O)c3ccccc3C2=O)cc1OCC (configuration not stated),-9,8,4,1,6
Cc1ccc(S(=O)(=O)NCCNS(=O)(=O)c2ccc(C)cc2)cc1,-6,-5,4,338*,-9
Cc1cc(C)cc(NC(=S)N2CCC(NC(=O)C3CC3)CC2)c1,-11,14,4,15*,8
COc1ccc(N2CCN(C(=O)CCC(=O)N3CC(C)Oc4ccc(C)cc43)CC2)cc1 (configuration not stated),2,-6,3,-1,2
CCCCCCCCCCOC(=O)Cn1c(COc2ccccc2)[n+](C)c2ccccc21,-2,66*,5,0,-13
COc1ccc(CCNC(=O)CSc2nc3c(sc(=S)n3-c3ccccc3)c(=O)[nH]2)cc1OC,0,-1,-2,5,-8
Cc1cc(C)n(CCC(=O)N/N=C/c2c(O)ccc3ccccc23)n1,6,3,34*,4,12
COCCn1nnnc1SCC(=O)c1ccc(F)cc1,6,2,-3,0,0
Nc1[nH]c(C(=O)c2ccc(Br)cc2)c(-c2ccncc2)c1C(=O)NCCc1c[nH]c2ccccc12,1,x,x,x,15
CC1=C/C(=N\OS(=O)(=O)c2ccccc2)C(C(C)C)=CC1=O,x,13,-4,30*,x
COC(=O)c1ccccc1S(=O)(=O)NC(=O)[C@H]1O[C@@H](n2ccc(=O)[nH]c2=O)[C@H](O)[C@@H]1O,2,x,x,x,-1
OCCCn1c(C2CCCN2c2nc(-c3ccc(Cl)cc3)cs2)nc2cc(Cl)c(N3CCCCC3)cc21 (configuration not stated),-6,2,30*,-2,0
COCCN(C(=O)COC(=O)Cc1coc2cc3c(cc12)CCC3)c1c(N)n(Cc2ccccc2)c(=O)[nH]c1=O,-8,-5,-12,3,-1
CN(C)S(=O)(=O)N1CCCC(C(=O)c2ccc(-c3ccccc3)c(F)c2)C1 (configuration not stated),2,49,20*,1,-9
Cc1cccc(CS(=O)(=O)c2ncc(CO)n2C)c1,0,-4,7,-1,-1
Cc1n[nH]c(=S)n1-c1ccccc1,11,-2,-1,-1,3
Cc1ccc(N=CC2=C(O)CC(C)(C)CC2=O)nc1,-11,6,24*,-3,-8
Cc1cc(F)ccc1S(=O)(=O)Nc1ccccc1C(=O)Nc1ncn[nH]1,5,0,19*,1,15
COc1ccc(N2CCN(C(=O)c3ccc(NS(=O)(=O)c4ccc(F)c(F)c4)cc3)CC2)cc1,-1,-6,51*,-6,-13
COc1ccc(-c2oc3ccc(-c4ccc5c(c4)OCO5)cc3c2-c2ccc(OC)nc2)cc1,-1,5,27*,-5,4
O=C(C(=O)N1CCC(CNS(=O)(=O)c2ccc(F)cc2)CC1)c1cccs1,-6,x,x,x,2
SMILES,ASAP1 inh,Granule exo inh,NRP1-CendR mod,V-ATPase pHluor,ARFGAP1 inhibitor
CCCOc1ccc(-c2c(C(=O)N/N=C(\C)c3ccncc3)nnn2-c2nonc2N)cc1,3,11,5,2,2
COC(=O)c1ccc(/C=C/c2ccc3cccc(OC(C)=O)c3n2)cc1,6,6,-5,27*,10
O=C(N/N=C/c1ccccc1C(=O)O)c1cccc(S(=O)(=O)N2CCCCC2)c1,-8,-1,4,-1,-9
CCn1ncc(Br)c1C(=O)N(C)C12CC3CC(CC(C3)C1)C2,13,-1,27*,-1,0
Cc1ccc2oc(=O)c3cc(C(=O)NCCCN4C(C)CCCC4C)sc3c2c1 (configuration not stated),2,-2,1,0,-4
Cc1cccc(/C=N/c2sc3c(c2C(=O)OC(C)(C)C)CCN(C)C3)c1O,0,3,31*,2,-15
CSc1nc(SCC(=O)NCC2CCCO2)c2c3c(sc2n1)CN(C)CC3 (configuration not stated),0,x,x,1,18
CC(=O)n1c2ccccc2c2c1c1ccccc1n2C,-7,-2,38*,1,2
C/C(=N\NC(=O)c1ccc(Cl)cc1)c1cccs1,-3,1,-6,12*,6
CCN1C(=NCCc2ccccn2)N[C@@H](c2cccc(C(F)(F)F)c2)C(C(=O)OC)=C1C,-2,0,21*,-6,4
CCOc1ccc(CCNC(=O)c2ccc(C)c(S(=O)(=O)N3CCOCC3)c2)cc1OCC,-18,-1,0,1,10
O=C(NCc1ccccc1)[C@H]1CCCN1C(=O)[C@H]1CCCN1C(=O)C1CCCCC1,-1,x,x,x,2
CCN1CCN(C(=O)c2ccc3c(=O)n(Cc4ccccc4OC)c(=S)[nH]c3c2)CC1,0,-4,6,2,2
Cc1ccc(C)c(S(=O)(=O)Nc2cc(SCC(=O)O)c(O)c3ccccc23)c1,x,78*,-8,-4,x
CC1=C(C)/C(=N\OS(=O)(=O)c2ccc(C)cc2)C=CC1=O,-3,46,4,10*,4
Cc1ccc(S(=O)(=O)N2CCCc3nc(-c4ccc(F)cc4)ccc32)cc1,-2,x,x,x,-2
CC(=O)C(=Nc1ccccc1Cl)NNc1ccc(Cl)cc1,4,89*,-9,6,-4
NCc1csc(Nc2ccc(C(=O)c3ccccc3)cc2)n1,8,8,-7,x,-5
CC(Oc1cccc(Cl)c1)C(=O)NCc1ccc(S(N)(=O)=O)cc1 (configuration not stated),4,-2,30*,-2,2
Cc1cc(NC(=O)/C=C/c2ccc(F)cc2)n(-c2nc3ccccc3[nH]2)n1,-9,-6,7,8,2
CCOC(=O)N1CCN(C(=O)Nc2ccc3nc(C)c(C)nc3c2)CC1,-4,-3,44*,9,-1
Cc1cccc(NC(=O)CSc2nc3sc(C)cc3c(=O)n2C)c1,-1,0,19*,1,-13
